In ChEMBL document CHEMBL1152911, “Synthesis and biological activities of a pH-dependently activated water-soluble prodrug of a novel hexacyclic camptothecin analog” (Bioorg Med Chem Lett, 2009):
Calls of active or inactive are those of the source. The rule behind the calls is not given here.

How the values were obtained:
[1] = Stability of compound in pH 5 phosphate buffer at room temperature assessed as prodrug remaining after conversion into active drug CH0793076 after 3 hrs; assay type: physicochemical; settings: pH 5, 3 h
[2] = Stability of compound in pH 7.4 phosphate buffer at room temperature assessed as prodrug remaining after conversion into active drug CH0793076 after 3 hrs; assay type: physicochemical; settings: pH 7.4, 3 h
[3] = Stability of compound in pH 2 phosphate buffer at room temperature assessed as prodrug remaining after conversion into active drug CH0793076 after 3 hrs; assay type: physicochemical; settings: pH 2, 3 h
Plasma [4] = test: Stability in mouse plasma assessed as time required for conversion into active drug CH0793076; assay type: ADME, cell-free
[5] = Toxicity in mouse administered as bolus iv injection once per week for 3 weeks; assay type: organism-based; settings: in vivo
NCI-H460 [6] = test: Antitumor activity against human BCRP-positive NCI-H460 cells xenografted in mouse at MTD of 100 mg/kg, iv administered as bolus once per week for 3 weeks; assay type: functional, organism-based; set-up: dose 100 mg/kg
Plasma [7] = test: Stability in dog plasma assessed as time required for conversion into active drug CH0793076; assay type: ADME, cell-free, Canis lupus familiaris
Summary of the method: (§1)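 ¹⁴C-labelled prodrug was incubated in plasma of the stated species. Formation of ¹⁴C-labelled active drug was followed over an incubation time course of 0–3 min.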

Plasma [8] = test: Stability in monkey plasma assessed as time required for conversion into active drug CH0793076; assay type: ADME, cell-free, Macaca mulatta; settings: rhesus monkey
HCT-116 [9] = test: Antitumor activity against human BCRP-negative HCT116 cells xenografted in mouse at MTD of 100 mg/kg, iv administered as bolus once per week for 3 weeks; assay type: functional, organism-based; set-up: dose 100 mg/kg
HCT-116 [10] = test: Antitumor activity against human BCRP-negative HCT116 cells xenografted in mouse at MTD of 47 mg/kg, iv administered as bolus once per week for 3 weeks; assay type: functional, organism-based; set-up: dose 47 mg/kg
Plasma [11] = test: Stability in rat plasma assessed as time required for conversion into active drug CH0793076; assay type: ADME, cell-free; summary of the method: as §1
[12] = Solubility in water; assay type: physicochemical
NCI-H460 [13] = test: Antitumor activity against human BCRP-positive NCI-H460 cells xenografted in mouse at MTD of 47 mg/kg, iv administered as bolus once per week for 3 weeks; assay type: functional, organism-based; set-up: dose 47 mg/kg

## CCCCCN1C=Nc2cccc3nc4c(c1c23)Cn1c-4cc2c(c1=O)COC(=O)[C@@]2(CC)OC(=O)CNC(=O)CN.Cl
[1]
  Stability: 100%
[2]
  Stability: 47%

## CCCCCN1C=Nc2cccc3nc4c(c1c23)Cn1c-4cc2c(c1=O)COC(=O)[C@@]2(CC)OC(=O)OCCS(=O)(=O)C[C@H](N)C(=O)OCC.Cl
[3]
  Stability: 100%
[1]
  Stability: 68%
[2]
  Stability: 43%

## CCCCCN1C=Nc2cccc3nc4c(c1c23)Cn1c-4cc2c(c1=O)COC(=O)[C@@]2(CC)OC(=O)OCCS(=O)(=O)CCN.Cl
[3]
  Stability: 100%
[1]
  Stability: 96%
[2]
  Stability: 4%

## CCCCCN1C=Nc2cccc3nc4c(c1c23)Cn1c-4cc2c(c1=O)COC(=O)[C@@]2(CC)OC(=O)CNC(=O)CNC.Cl
[3]
  Stability: 100%
[1]
  Stability: 100%
[2]
  Stability: 73%

## CCCCCN1C=Nc2cccc3nc4c(c1c23)Cn1c-4cc2c(c1=O)COC(=O)[C@@]2(CC)OC(=O)[C@H](C)N(C)C(=O)CN.Cl
[3]
  Stability: 99%
[1]
  Stability: 47%
[2]
  Stability: 0%

## CCCCCN1C=Nc2cccc3nc4c(c1c23)Cn1c-4cc2c(c1=O)COC(=O)[C@@]2(CC)OC(=O)CN(C)C(=O)CN.Cl
Plasma [4]
  Stability: < 1 min
[5]
  MTD at 504 h: 47 mg/kg
NCI-H460 [6]
  Activity: Active
Plasma [7]
  Stability: < 1 min
Plasma [8]
  Stability: < 1 min
HCT-116 [9]
  Activity: Active
[3]
  Stability: 100%
HCT-116 [10]
  Activity: Active
Plasma [11]
  Stability: < 1 min
[12]
  solubility: > 10000 µg/mL
NCI-H460 [13]
  Activity: Active
[1]
  Stability: 83%
[2]
  Stability: 0%

## CCCCCN1C=Nc2cccc3nc4c(c1c23)Cn1c-4cc2c(c1=O)COC(=O)[C@@]2(CC)OC(=O)CN(C)C(=O)CNC.Cl
[3]
  Stability: 95%
[1]
  Stability: 83%
[2]
  Stability: 0%

## CCCCCN1C=Nc2cccc3nc4c(c1c23)Cn1c-4cc2c(c1=O)COC(=O)[C@@]2(CC)OC(=O)CN(C)C(=O)C(C)(C)N.Cl
[3]
  Stability: 78%
[1]
  Stability: 0%
[2]
  Stability: 0%
